Screening data as filed in PubChem BioAssay.
A selection: hits, their analogues and other compounds. The true share with any hit is near 2.6%.
Rce1 inh: yeast Rce1p protease inhibitors, primary screen, biochemical, fluorescence, cell-free homogeneous; 290,000 tested, 0.27% active; calls only; yeast membranes, quenched prenylated peptide cleavage fluorescence; AID 2563, 2010;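 active = fall in fluorescence gain of 50% or more versus controls, with final raw signal at or below 3038400; inconclusive = same 50% fall but final raw signal above 3038400; inactive = fall in fluorescence gain under 50%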;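 note: plate controls were neutral control wells for no effect and wells lacking membranes for full effect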
Target sequence (Q03530 whole entry, looked up): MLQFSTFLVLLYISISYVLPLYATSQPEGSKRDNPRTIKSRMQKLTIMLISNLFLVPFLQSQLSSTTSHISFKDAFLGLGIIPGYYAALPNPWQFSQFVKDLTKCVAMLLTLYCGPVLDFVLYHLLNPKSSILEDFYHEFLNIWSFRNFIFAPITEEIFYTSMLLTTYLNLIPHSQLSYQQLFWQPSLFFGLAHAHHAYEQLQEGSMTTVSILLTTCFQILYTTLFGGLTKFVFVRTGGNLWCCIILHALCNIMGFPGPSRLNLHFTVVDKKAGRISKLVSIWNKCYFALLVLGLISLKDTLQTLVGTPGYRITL
Platelet DG rel: inhibitors of platelet dense granule secretion, primary screen, cell-based, MLPCN, human platelets; AID 1663, 2009; inhibition, %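 (compounds screened at 7.5 µM in platelet-rich plasma)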; 300,000 tested, 0.22% active; human platelet-rich plasma, SFLLRN dense granule ATP release, luminescence;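 active = mean replicate score, as percent of positive control, at or above 50; inconclusive = mean below 50 but at least one replicate at or above 50; inactive = mean and every replicate below 50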
TAAR1 antagonist: human TAAR1 antagonists, primary screen, Fluo-8 calcium fluorescence, CHO RD-HGA16 cells; inhibition, % at 3 µM; Trace amine-associated receptor 1 (Homo sapiens), Q96RJ0; antagonist; 360,000 tested, 1.5% active;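 active = inhibition above a per-plate cutoff, the mean inhibition of test compounds on that plate plus 3 SD, cut at about 49% in these data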;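 note: 0% = DMSO plus EC80 beta-PEA response and 100% = DMSO alone without agonist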
Target sequence (Q96RJ0 whole entry, looked up): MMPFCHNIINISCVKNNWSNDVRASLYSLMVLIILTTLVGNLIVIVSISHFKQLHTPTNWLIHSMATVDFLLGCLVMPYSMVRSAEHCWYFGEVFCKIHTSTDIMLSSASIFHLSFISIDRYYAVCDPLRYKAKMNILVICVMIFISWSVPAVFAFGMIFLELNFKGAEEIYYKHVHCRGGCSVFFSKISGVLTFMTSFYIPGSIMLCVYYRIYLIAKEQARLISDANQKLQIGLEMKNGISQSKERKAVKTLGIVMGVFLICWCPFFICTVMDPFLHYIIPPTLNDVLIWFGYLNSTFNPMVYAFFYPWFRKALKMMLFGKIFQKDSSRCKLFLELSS
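Assay system: RD-HGA16 CHO cells with stable hTAAR1 and Gα16 / Reagent: EC80 β-phenethylamine stimulus / Doses: 3 µM, single point / Timing: dye loading 75 min at 37 °C, then 30 min room temperature / Measured by: Fluo-8 intracellular calcium dye fluorescence, real-time kinetic reads / Controls: vehicle wells and EC80 agonist wells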
TAAR1 agonist: human TAAR1 agonists, primary screen, Fluo-8 calcium fluorescence, CHO RD-HGA16 cells. vehicle wells 0%, saturating PEA agonist 100%. Trace amine-associated receptor 1 (Homo sapiens), Q96RJ0. 360,000 tested, 0.99% active. AID 624467, 2012. activation, % at 3 µM;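 active = activation above the mean activation of all test compounds in the run plus 3 SD, cut at about 38% in these data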
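Test system: RD-HGA16 (CHO) cells co-expressing Gα16 and hTAAR1 | Doses: Single dose, 3 µM | Schedule: 17-24 h seeding, 75 min 37 °C dye, 30 min RT | Evaluation: % activation from peak over basal fluorescence ratio, DMSO-to-PEA scaled | Technique: Kinetic Fluo-8 calcium fluorescence | Benchmarks: Low control DMSO, high control PEA (EC100)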
VLA-4 inh: inhibition in human VLA-4 binding assay, primary screen, VLA-4 allosteric modulator project, MLPCN library, flow cytometry, VLA-4 expressing cells | Integrin alpha-4 (Homo sapiens), P13612 | ligand binding flow cytometry | inhibition, % (about 7 µM as worked out from the volumes in the protocol) | 330,000 tested, 0.2% active | AID 2557, 2010; in the data active = inhibition above about 50%
TAAR1 nonsel count: nonselective antagonists in TAAR1 counter-screen cells, counter-screen for hTAAR1 antagonist project, cell-based, fluorescence, calcium; 2,400 tested, 77% active; counterscreen cell line, antagonist mode; inhibition, % at 3 µM; AID 651780, 2012; shares compounds with TAAR1 antagonist; in the data active = inhibition above about 22%;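 note: CHO-Ga16 host cells stimulated with ATP at an EC80 level; 0% = agonist EC80 plus vehicle and 100% = vehicle without agonist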
TAAR1 ant conf: human TAAR1 antagonists, retest of hits, confirmation, cell-based, fluorescence. TAAR1-expressing cells, fluorescence antagonist read-out. 2,400 tested, 40% active. shares compounds with TAAR1 antagonist. inhibition, % at 3 µM. AID 651785, 2012; in the data active = inhibition above about 49%;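 note: CHO-Ga16 host cells challenged with agonist PEA near its EC80; 0% = agonist at EC80 plus vehicle and 100% = vehicle with no agonist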
Ga16 nonsel ag: calcium activation in Ga16-expressing cells, counter-screen for TAAR1 antagonist project, cell-based, fluorescence; activation, % at 3 µM; agonist counterscreen; shares compounds with TAAR1 antagonist; 2,400 tested, 18% active; AID 651953, 2012; in the data active = activation above about 12%;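 note: 0% = vehicle wells and 100% = saturating stimulus response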
TAAR1 ag count: TAAR1 activation by candidate antagonists – cell-based, fluorescence, counter-screen for TAAR1 antagonist project; hTAAR1 cell line, agonist mode; 2,400 tested, 2% active; activation, % at 3 µM; AID 651955, 2012; shares compounds with TAAR1 antagonist; in the data active = activation above about 37%;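 note: CHO cells stably expressing TAAR1 with calcium dye readout; 0% = DMSO vehicle and 100% = full agonist response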
An asterisk follows results filed as active; i = inactive; ? = inconclusive; · = no result shown.

SMILES	Rce1 inh	Platelet DG rel	TAAR1 antagonist	TAAR1 agonist	VLA-4 inh	TAAR1 nonsel count	TAAR1 ant conf	Ga16 nonsel ag	TAAR1 ag count
CC(C)CCNC(=O)CCCn1c(=O)[nH]c2ccc(Br)cc2c1=O	i	-2.7	2.7	3.2	12.5	·	·	·	·
Cn1c(N)c(C(=O)CSc2nc3ccccc3c(=O)n2CCCN2CCOCC2)c(=O)n(C)c1=O	i	6.4	-6.3	4.2	3.8	·	·	·	·
COC(=O)c1ccc(OCC(O)CNCC(c2ccc(OC)cc2)N(C)C)c(OC)c1 (stereo not drawn)	i	3.6	8.3	-3.0	2.3	·	·	·	·
COC(=O)c1ccc2nc(-c3ccco3)c(Cc3ccccc3)n2c1	·	·	-6.6	-0.4	·	·	·	·	·
COc1ccc(CC(=O)Nc2cc(S(=O)(=O)N3CCCCC3)ccc2OC(C)C)cc1OC	·	·	-2.8	5.3	·	·	·	·	·
Cc1c(C(=O)N2CCN(c3ccccn3)CC2)oc2c1C(=O)CC(C)(C)C2	i	-11.4	48.5	12.4	13.1	·	·	·	·
COC(=O)C1=CN(c2ccc(F)cc2)C=C(C(=O)OC)C1c1ccc(O)cc1	i	0.1	6.9	-2.8	9.4	·	·	·	·
Cc1nc2ccccc2n1CCc1nc2c3ccccc3nc(SCC(=O)NCc3ccco3)n2n1	i	-1.4	22.4	8.6	i	·	·	·	·
Cc1cc(C)cc(NC(=O)Nc2ccc3c(c2)N(C)C(=O)CS3)c1	i	-2.2	82.3*	6.7	18.7	42.8*	51.0*	11.4	6.5
O=C(Nc1ccc(S(=O)(=O)N2CCCCC2c2cccnc2)cc1)c1ccccc1F (stereo not drawn)	i	2.5	56.3*	12.0	-12.7	27.2*	34.2	9.8	9.4
O=C1C(=Cc2ccccc2O)SC(=S)N1CCCN1CCOCC1	·	·	10.4	1.0	·	·	·	·	·
CCN(CC(=O)NCc1ccc(Cl)cc1)S(=O)(=O)c1ccc(NC(C)=O)cc1	i	2.2	77.7*	19.1	3.4	20.9	46.6	9.1	11.1
CCn1cc(C(=O)OCc2ccccc2)c(=O)c2ccc(C)nc21	i	-3.3	-6.6	0.9	21.5	·	·	·	·
Cc1ccccc1CN1CCc2c(OCC(=O)N3CCCc4ccccc43)cccc2C1=O	i	-6.5	72.1*	12.0	4.4	40.6*	53.8*	10.7	7.9
COc1cc2cc(C(=O)N3CCc4ccccc4C3)[nH]c2cc1OC	i	13.1	0.0	1.7	-3.1	·	·	·	·
CCO[C@H]1OC(C(=O)NCc2nc3ccccc3[nH]2)=C[C@@H](c2csc3ccccc23)[C@@H]1CCCO	i	-0.5	53.6*	28.7	·	25.6*	31.3	6.1	4.7
C=CCOC(=O)C1=C(C)NC(SCC(=O)Nc2nccs2)=C(C#N)C1c1cccs1 (stereo not drawn)	i	0.4	52.8*	17.8	0.1	18.8	37.6	11.3	24.7
O=C(CCNC(=O)c1ccc([N+](=O)[O-])cc1)Nc1ccc(Cl)c(S(=O)(=O)N2CCOCC2)c1	·	·	102.4*	0.3	7.5	-2.9	-12.3	3.1	3.1
COc1ccc(CCC(=O)Nc2ccc(S(=O)(=O)N3CCCC3)cc2)cc1OC	·	·	-6.0	2.5	-11.8	·	·	·	·
C=CCN1C[C@H](COC(=O)c2cccc(C)c2)Oc2cccc(F)c2S1(=O)=O	·	·	49.1*	1.3	·	38.0*	49.6*	7.3	6.2
COC(=O)C1=C(C)N(Cc2ccc(C(F)(F)F)cc2)C(=NCc2ccccc2)NC1c1ccc(C(F)(F)F)cc1 (stereo not drawn)	·	·	54.9*	23.2	·	40.7*	33.1	21.0*	43.6*
O=C(N[C@@H](Cc1cccnc1)C(=O)N1CCC[C@H]1C(=O)NC1CCCC1)c1ccccc1	·	·	5.3	0.4	·	·	·	·	·
Cn1c(=O)n(Cc2ccccc2Cl)c(=O)c2c1[nH]c(=S)n2C	i	-1.6	-20.2	-1.8	5.6	·	·	·	·
COc1ccccc1NC(=O)Nc1nc(CC(=O)NCc2c(F)cccc2F)cs1	i	4.2	58.1*	11.3	5.2	29.2*	44.7	10.5	11.0
Clc1ccc(OCc2nnc(SCc3nc4ccccc4[nH]3)n2Cc2ccco2)cc1	i	-8.9	49.9*	7.3	7.7	44.6*	53.5*	13.5*	15.4
SMILES	Rce1 inh	Platelet DG rel	TAAR1 antagonist	TAAR1 agonist	VLA-4 inh	TAAR1 nonsel count	TAAR1 ant conf	Ga16 nonsel ag	TAAR1 ag count
N#C/C(=C\c1ccccc1)C(=O)NC(=O)Oc1ccccc1	i	-2.6	-13.3	4.6	2.0	·	·	·	·
C=CC[C@H](CC(=O)N(CCO)Cc1ccccc1)C(=O)N[C@H](COC(=O)[C@@H](CC=C)CC(=O)OC(C)(C)C)Cc1c[nH]c2ccccc12	·	·	66.7*	15.3	-1.4	21.2	42.0	4.5	6.4
O=C(c1cccc(C(=O)N2CCN(c3ccccc3F)CC2)c1)N1CCN(c2ccccc2F)CC1	i	-1.2	67.8*	10.6	-3.9	26.5*	36.1	9.2	4.6
Cc1cc(=O)oc2c3c(cc(OCC(=O)N[C@@H](C)C(=O)O)c12)OC(C)(C)CC3	i	-2.5	-13.4	9.5	-6.7	·	·	·	·
CCN(C[C@H]1N[C@@](CC)(C(=O)OC)[C@H]2C(=O)N(Cc3ccccc3)C(=O)[C@@H]12)C(=O)c1ccccc1	·	·	50.1*	17.1	-7.6	24.7*	42.9	10.7	12.5
CC(C)(C)OC(=O)NCCCC[C@H](NC(=O)c1[nH]cnc1C(=O)Nc1ccc(CNC(=O)OC(C)(C)C)cc1)C(=O)OC(C)(C)C	·	·	64.8*	13.3	24.9	28.4*	49.2*	7.8	7.3
O=C(NCCc1ccc(Cl)cc1)C1CCN(S(=O)(=O)c2cccs2)CC1	i	-3.1	60.8*	13.4	36.0	18.9	50.0*	16.4*	27.6
CN1CCC(C)(C(=O)Nc2cccc3c2CCCC3)C1 (stereo not drawn)	·	·	2.9	0.5	·	·	·	·	·
COc1ccccc1N(C)S(=O)(=O)c1ccc(C(=O)OC(C)C(=O)NCc2ccc3c(c2)OCO3)cc1 (stereo not drawn)	i	-0.9	55.8*	21.1	9.4	35.6*	55.9*	11.7*	12.4
N=C1/C(=C\c2ccc(-c3cccc(C(=O)O)c3)o2)C(=O)N=C2SC=C(c3ccccc3)N12	i	-4.7	75.7*	11.4	-0.5	25.0*	41.6	8.1	5.2
NC(=O)C1CCN(C(=O)c2ccc3c(=O)n(Cc4ccco4)c(SCc4ccc([N+](=O)[O-])cc4)nc3c2)CC1	i	0.3	49.3*	2.7	12.1	30.8*	41.2	5.2	7.0
